Experiments:
A549 = test: Cytotoxicity against human A549 cells assessed as cell viability incubated for 24 hrs in presence of IL-1beta by MTT assay; type: cell-based; details: a549, 24 h
Outline: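 A549 cells exposed to compounds at 1 µM with interleukin-1β (1 ng/mL) for 24 h; viability read by MTT assay.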

Prostaglandin E synthase [1] = target: T1, Prostaglandin E synthase (Homo sapiens, UniProt O14684); test: Inhibition of mPGES-1 in human A549 cells assessed as reduction in IL-1beta stimulated PGE2 production incubated for 24 hrs by EIA; type: cell-based
T1 sequence (O14684 whole entry): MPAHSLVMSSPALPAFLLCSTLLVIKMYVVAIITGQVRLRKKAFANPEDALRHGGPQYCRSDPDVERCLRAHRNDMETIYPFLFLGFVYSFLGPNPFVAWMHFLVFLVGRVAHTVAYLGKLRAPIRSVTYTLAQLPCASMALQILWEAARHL

Prostaglandin E synthase [2] = target: T1, Prostaglandin E synthase; test: Inhibition of mPGES-1 activity in IL-1beta stimulated human A549 cells microsomes assessed as reduction in PGE2 production preincubated for 15 mins followed by PGH2 addition and measured after 1 mins by EIA; set-up: species or system Microsome
Outline: (§1)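 Cell-free mPGES-1 assay using microsomal preparation from IL-1β-stimulated A549 cells. Preincubated with compounds or DMSO vehicle for 15 min on ice, then reacted 1 min with substrate. PGE2 production measured by EIA kit. Remaining activity expressed as % of control, mean ± SDs (n = 3).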

CYP2D6 = CYP2D6 (Homo sapiens, UniProt P10635); test: Inhibition of CYP2D6 in human liver microsomes assessed as enzyme remaining activity at 10 uM using bufuralol as substrate incubated for 20 mins in presence of NADPH by LC-MS/MS analysis relative to control; type: ADME; details: probe bufuralol, read-out: Activity
Outline: (§2)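 CYP1A2, 2C9, 2C19, 2D6 and 3A4 activities measured with each compound at 10 µM; result given as % of control activity.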

[3] = Metabolic stability in human liver microsomes assessed as parent compound remaining at 1 uM incubated for 30 mins in presence of NADPH by LC-MS/MS analysis; type: ADME, Microsome; details: read-out: Stabilty
Outline: (§3)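 Single-point metabolic stability in mouse, rat, dog and human liver microsomes. Compound at 1.0 µM incubated with 1.0 mg/mL protein at 37 °C for 30 min; % parent remaining reported.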

CYP2C9 = CYP2C9 (Homo sapiens, UniProt P11712); test: Inhibition of CYP2C9 in human liver microsomes assessed as enzyme remaining activity at 10 uM using diclofenac as substrate incubated for 20 mins in presence of NADPH by LC-MS/MS analysis relative to control; type: ADME; details: probe diclofenac, read-out: Activity; outline: as §2
CYP1A2 = target: T2, CYP1A2 (Homo sapiens, UniProt P05177); test: Inhibition of CYP1A2 in human liver microsomes assessed as enzyme remaining activity at 10 uM using phenacetin as substrate incubated for 20 mins in presence of NADPH by LC-MS/MS analysis relative to control; type: ADME; details: probe phenacetin, read-out: Activity; outline: as §2
T2 sequence (P05177 whole entry): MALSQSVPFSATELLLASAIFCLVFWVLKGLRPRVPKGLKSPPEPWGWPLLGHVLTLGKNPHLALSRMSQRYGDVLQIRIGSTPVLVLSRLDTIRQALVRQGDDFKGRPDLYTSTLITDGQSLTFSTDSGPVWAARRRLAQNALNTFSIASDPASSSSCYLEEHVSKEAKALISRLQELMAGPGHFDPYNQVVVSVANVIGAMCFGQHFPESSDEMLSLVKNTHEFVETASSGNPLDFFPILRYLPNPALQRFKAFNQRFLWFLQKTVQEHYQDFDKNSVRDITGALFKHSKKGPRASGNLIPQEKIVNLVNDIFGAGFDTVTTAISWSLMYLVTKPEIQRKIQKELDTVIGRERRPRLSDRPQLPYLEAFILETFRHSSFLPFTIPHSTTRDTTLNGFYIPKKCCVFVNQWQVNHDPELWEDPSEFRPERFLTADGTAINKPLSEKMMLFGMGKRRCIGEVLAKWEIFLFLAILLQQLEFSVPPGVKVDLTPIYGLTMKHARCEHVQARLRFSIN

[4] = Selectivity index, ratio of IC50 for inhibition of mPGES-1 in human A549 cells assessed as reduction in IL-1beta stimulated PGI2 production to IC50 for inhibition of mPGES-1 in human A549 cells assessed as reduction in IL-1 beta stimulated PGE2 production
[5] = Metabolic stability in dog liver microsomes assessed as parent compound remaining at 1 uM incubated for 30 mins in presence of NADPH by LC-MS/MS analysis; type: ADME, Canis lupus familiaris, Microsome; details: read-out: Stabilty; outline: as §3
CYP3A4 = CYP3A4 (Homo sapiens, UniProt P08684); test: Inhibition of CYP3A4 in human liver microsomes assessed as enzyme remaining activity at 10 uM using testosterone as substrate incubated for 20 mins in presence of NADPH by LC-MS/MS analysis relative to control; type: ADME; details: probe testosterone, read-out: Activity; outline: as §2
[6] = Stability in human plasma assessed as parent compound remaining at 10 uM after 30 mins by UPLC-MS analysis; type: ADME, cell-free; details: read-out: Stabilty
Outline: (§4)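 Compounds at 10 µM incubated in human or rat plasma; % remaining after 30 min reported.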

[7] = target: Voltage-gated inwardly rectifying potassium channel KCNH2 (Homo sapiens, UniProt Q12809); test: Binding affinity to human ERG
[8] = target: T3, Prostaglandin E synthase (Homo sapiens) (UniProt O14684); test: Potency index, ratio of MK886 IC50 to test compound IC50 for inhibition of mPGES-1 in human A549 cells microsomes; details: Microsome
T3 sequence (whole entry): T1 sequence (O14684 whole entry)

[9] = Metabolic stability in mouse liver microsomes assessed as parent compound remaining at 1 uM incubated for 30 mins in presence of NADPH by LC-MS/MS analysis; type: ADME, Microsome; details: read-out: Stabilty; outline: as §3
CYP2C19 = CYP2C19 (Homo sapiens, UniProt P33261); test: Inhibition of CYP2C19 in human liver microsomes assessed as enzyme remaining activity at 10 uM using mephenytoin as substrate incubated for 20 mins in presence of NADPH by LC-MS/MS analysis relative to control; type: ADME; details: probe mephenytoin, read-out: Activity; outline: as §2
[10] = Metabolic stability in rat liver microsomes assessed as parent compound remaining at 1 uM incubated for 30 mins in presence of NADPH by LC-MS/MS analysis; type: ADME, Microsome; details: read-out: Stabilty; outline: as §3
[11] = Stability in rat plasma assessed as parent compound remaining at 10 uM after 30 mins by UPLC-MS analysis; type: ADME, cell-free; details: read-out: Stabilty; outline: as §4
Prostaglandin E synthase [12] = target: T4, Prostaglandin E synthase (Mus musculus, UniProt Q9JM51); test: Inhibition of mPGES-1 in mouse RAW264.7 cells assessed as reduction in LPS-stimulated PGE2 production; type: cell-based
T4 sequence (Q9JM51 whole entry): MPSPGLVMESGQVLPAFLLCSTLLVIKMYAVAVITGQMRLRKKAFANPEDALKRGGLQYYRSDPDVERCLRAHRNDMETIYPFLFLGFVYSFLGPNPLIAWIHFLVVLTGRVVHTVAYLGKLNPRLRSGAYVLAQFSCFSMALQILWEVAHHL

Prostaglandin E synthase [13] = target: T1, Prostaglandin E synthase; test: Inhibition of mPGES-1 activity in IL-1beta stimulated human A549 cells by cell-free assay; outline: as §1

Chain of Voltage-gated inwardly rectifying potassium channel KCNH2 (Q12809 whole entry): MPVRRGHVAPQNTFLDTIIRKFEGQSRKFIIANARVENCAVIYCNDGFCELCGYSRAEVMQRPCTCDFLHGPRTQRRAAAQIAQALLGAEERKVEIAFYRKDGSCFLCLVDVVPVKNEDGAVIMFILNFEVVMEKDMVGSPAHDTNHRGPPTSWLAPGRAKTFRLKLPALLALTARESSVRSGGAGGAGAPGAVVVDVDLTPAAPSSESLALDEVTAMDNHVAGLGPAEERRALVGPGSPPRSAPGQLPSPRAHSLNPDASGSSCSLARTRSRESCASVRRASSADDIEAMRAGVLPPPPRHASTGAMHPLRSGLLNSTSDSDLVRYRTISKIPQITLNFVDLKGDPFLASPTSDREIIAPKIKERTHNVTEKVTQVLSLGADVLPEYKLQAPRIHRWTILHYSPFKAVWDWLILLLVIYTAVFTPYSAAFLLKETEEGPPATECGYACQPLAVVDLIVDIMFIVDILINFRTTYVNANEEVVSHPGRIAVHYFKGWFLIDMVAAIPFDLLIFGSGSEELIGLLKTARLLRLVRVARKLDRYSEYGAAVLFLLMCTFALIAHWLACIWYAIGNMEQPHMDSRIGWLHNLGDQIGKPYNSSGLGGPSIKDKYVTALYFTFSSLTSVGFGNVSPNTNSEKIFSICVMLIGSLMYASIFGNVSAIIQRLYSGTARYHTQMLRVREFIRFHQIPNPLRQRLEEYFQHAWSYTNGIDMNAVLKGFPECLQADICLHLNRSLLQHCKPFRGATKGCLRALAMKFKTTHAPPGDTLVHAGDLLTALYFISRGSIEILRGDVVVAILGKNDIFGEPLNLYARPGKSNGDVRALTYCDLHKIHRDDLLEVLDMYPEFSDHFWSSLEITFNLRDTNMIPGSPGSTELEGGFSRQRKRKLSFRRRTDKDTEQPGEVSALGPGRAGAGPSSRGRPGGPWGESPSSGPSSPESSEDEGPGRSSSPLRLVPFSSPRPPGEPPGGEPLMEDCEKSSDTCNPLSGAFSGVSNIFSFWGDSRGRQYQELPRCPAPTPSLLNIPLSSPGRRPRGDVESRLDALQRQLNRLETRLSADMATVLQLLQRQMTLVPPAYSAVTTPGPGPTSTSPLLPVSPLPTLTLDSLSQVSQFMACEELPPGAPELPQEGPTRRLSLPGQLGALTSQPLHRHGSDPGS
Chain of CYP3A4 (P08684 whole entry): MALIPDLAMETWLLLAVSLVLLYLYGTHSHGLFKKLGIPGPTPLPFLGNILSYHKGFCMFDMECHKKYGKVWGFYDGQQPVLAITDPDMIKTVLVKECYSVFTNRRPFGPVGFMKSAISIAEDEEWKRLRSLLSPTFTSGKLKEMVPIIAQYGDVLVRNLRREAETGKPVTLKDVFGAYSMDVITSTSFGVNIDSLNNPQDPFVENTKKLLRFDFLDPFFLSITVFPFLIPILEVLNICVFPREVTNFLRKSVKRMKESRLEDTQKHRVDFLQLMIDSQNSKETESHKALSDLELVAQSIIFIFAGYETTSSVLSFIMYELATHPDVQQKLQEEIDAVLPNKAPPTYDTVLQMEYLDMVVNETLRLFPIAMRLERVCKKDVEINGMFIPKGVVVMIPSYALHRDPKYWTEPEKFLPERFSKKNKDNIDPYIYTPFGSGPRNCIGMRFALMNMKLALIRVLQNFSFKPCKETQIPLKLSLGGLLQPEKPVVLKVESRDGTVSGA
Chain of CYP2C19 (P33261 whole entry): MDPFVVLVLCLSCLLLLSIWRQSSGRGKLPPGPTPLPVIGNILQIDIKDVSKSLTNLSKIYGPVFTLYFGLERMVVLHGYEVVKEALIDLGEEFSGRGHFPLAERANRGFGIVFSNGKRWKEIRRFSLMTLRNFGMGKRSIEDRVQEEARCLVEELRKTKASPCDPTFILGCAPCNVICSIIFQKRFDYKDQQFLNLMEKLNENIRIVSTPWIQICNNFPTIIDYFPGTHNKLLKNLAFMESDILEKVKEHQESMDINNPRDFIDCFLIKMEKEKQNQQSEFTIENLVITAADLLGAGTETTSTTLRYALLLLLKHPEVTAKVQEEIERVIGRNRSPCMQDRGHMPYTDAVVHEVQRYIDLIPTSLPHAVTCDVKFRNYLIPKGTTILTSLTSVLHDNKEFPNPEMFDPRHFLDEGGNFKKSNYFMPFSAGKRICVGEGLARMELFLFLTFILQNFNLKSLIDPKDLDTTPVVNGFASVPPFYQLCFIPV
Chain of CYP2C9 (P11712 whole entry): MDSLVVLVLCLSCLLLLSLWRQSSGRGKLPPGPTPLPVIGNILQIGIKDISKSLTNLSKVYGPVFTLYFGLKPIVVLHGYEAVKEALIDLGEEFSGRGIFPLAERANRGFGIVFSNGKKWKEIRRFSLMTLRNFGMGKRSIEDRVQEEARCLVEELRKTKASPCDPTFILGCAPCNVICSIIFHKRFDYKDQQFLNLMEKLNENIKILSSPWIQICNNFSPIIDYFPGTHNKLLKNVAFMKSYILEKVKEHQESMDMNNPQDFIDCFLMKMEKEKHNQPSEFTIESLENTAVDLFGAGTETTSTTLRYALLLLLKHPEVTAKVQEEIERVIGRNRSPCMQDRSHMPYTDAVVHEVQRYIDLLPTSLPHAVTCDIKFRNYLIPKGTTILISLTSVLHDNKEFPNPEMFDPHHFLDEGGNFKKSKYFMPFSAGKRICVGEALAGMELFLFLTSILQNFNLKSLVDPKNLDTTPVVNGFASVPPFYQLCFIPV
Chain of CYP2D6 (P10635 whole entry): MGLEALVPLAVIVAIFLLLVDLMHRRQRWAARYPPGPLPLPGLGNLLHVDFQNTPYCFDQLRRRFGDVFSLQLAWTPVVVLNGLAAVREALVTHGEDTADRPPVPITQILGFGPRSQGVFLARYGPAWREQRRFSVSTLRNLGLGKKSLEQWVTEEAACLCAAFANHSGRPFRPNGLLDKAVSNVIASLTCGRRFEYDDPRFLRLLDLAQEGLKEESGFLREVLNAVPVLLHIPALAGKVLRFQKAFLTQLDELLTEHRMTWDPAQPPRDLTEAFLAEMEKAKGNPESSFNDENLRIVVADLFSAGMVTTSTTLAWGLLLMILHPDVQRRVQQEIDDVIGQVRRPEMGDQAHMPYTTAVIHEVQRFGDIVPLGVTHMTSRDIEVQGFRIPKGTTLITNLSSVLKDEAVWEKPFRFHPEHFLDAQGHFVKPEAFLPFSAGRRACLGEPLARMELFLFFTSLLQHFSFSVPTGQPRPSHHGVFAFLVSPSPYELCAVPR

IC50 (Prostaglandin E synthase [1]) [nM]	IC50 (Prostaglandin E synthase [2]) [nM]	activity at 20 min, 10 µM (CYP2D6) [%]	remaining at 0.5 h, 1 µM [3] [%]	activity at 20 min, 10 µM (CYP2C9) [%]	activity at 20 min, 10 µM (CYP1A2) [%]	remaining at 0.5 h, 1 µM [5] [%]	activity at 20 min, 10 µM (CYP3A4) [%]	remaining at 0.5 h, 10 µM [6] [%]	remaining at 0.5 h, 1 µM [9] [%]	activity at 20 min, 10 µM (CYP2C19) [%]	remaining at 0.5 h, 1 µM [10] [%]	remaining at 0.5 h, 10 µM [11] [%]	IC50 (Prostaglandin E synthase [12]) [nM]	IC50 (Prostaglandin E synthase [13]) [nM]	Compound	Activity (A549) [µM]	Ratio IC50 [4]	IC50 [7] [nM]	Ratio IC50 [8]
610	> 30000														O=C(Nc1ccc(OCc2ccccc2)cc1)N(Cc1ccccc1)S(=O)(=O)c1ccc(Cl)cc1	> 1			
160		> 100	44.9	97	99.4	37.7	> 100	> 100	53.4	56.9	44.1	2.1	340	7370	O=C(Oc1ccc(OCc2ccccc2)cc1)N(Cc1ccccc1)S(=O)(=O)c1ccc(Cl)cc1	> 1	8	5200	

More lines, now with the values behind:

Compound	IC50 (Prostaglandin E synthase [1]) [nM]	IC50 (Prostaglandin E synthase [2]) [nM]	activity at 20 min, 10 µM (CYP2D6) [%]	remaining at 0.5 h, 1 µM [3] [%]	activity at 20 min, 10 µM (CYP2C9) [%]	activity at 20 min, 10 µM (CYP1A2) [%]	remaining at 0.5 h, 1 µM [5] [%]	activity at 20 min, 10 µM (CYP3A4) [%]	remaining at 0.5 h, 10 µM [6] [%]	remaining at 0.5 h, 1 µM [9] [%]	activity at 20 min, 10 µM (CYP2C19) [%]	remaining at 0.5 h, 1 µM [10] [%]	remaining at 0.5 h, 10 µM [11] [%]	IC50 (Prostaglandin E synthase [12]) [nM]	IC50 (Prostaglandin E synthase [13]) [nM]	Activity (A549) [µM]	Ratio IC50 [4]	IC50 [7] [nM]	Ratio IC50 [8]
O=C(Oc1ccc(OCc2ccccc2)cc1)N(Nc1cccc(Cl)c1)S(=O)(=O)c1ccc(Cl)cc1	150	> 30000														> 1			
CC(C)c1ccc2c(c1)c(SC(C)(C)C)c(CC(C)(C)C(=O)O)n2Cc1ccc(Cl)cc1																> 1			
O=C(Nc1ccc(OCCCCc2ccccc2)cc1)N(Cc1ccccc1)S(=O)(=O)c1ccc(Cl)cc1	240	490	98.8	> 100	99.9	69.4	86.4	92.5	45	79	8.7	74.5	1.3			> 1	4	> 10000	8
O=C(Oc1ccc(OCc2ccccc2)cc1)N(Nc1ccccc1)S(=O)(=O)c1ccc(Cl)cc1	190	610	57.1	66.6	88.4	75.7	48.5	73.6	< 1	42.2	77.9	16.3	< 1	60		> 1		9600	

— ChEMBL document CHEMBL4814034, “Discovery of N-amido-phenylsulfonamide derivatives as novel microsomal prostaglandin E2 synthase-1 (mPGES-1) inhibitors” (Bioorg Med Chem Lett, 2021)
